# Columns and labels:
# [1] = Drug uptake in BALB/c mouse gut xenografted with mouse Colon 26 cells at 100 uCi administered parenterally after 72 hrs by PET analysis; assay type: ADME, cell-based; settings: in vivo, other
# Summary of the method: (§1)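 ¹²⁴I-labelled PS given by tail vein to BALB/c mice bearing Colon26 tumours (100 μCi per figure legend). Three mice per time point killed at 24, 48 and 72 h. Tumour, organs and blood weighed and counted in a γ-well counter. Uptake expressed as %ID/g.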
# Mus musculus [2] = assay: Drug uptake in mouse Colon 26 cells xenografted iv dosed BALB/c mouse after 48 hrs by PET imaging; assay type: ADME, organism-based; settings: in vivo
# Summary of the method: (§2)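 Colon26 tumors grown subcutaneously in BALB/c mice. ¹²⁴I-labeled photosensitizer given into the tail vein at 52–122 μCi. Under isoflurane/oxygen anesthesia, animals were scanned prone on a microPET for 30 min at 24, 48 and 72 h post-injection. Tumor uptake was estimated by region-of-interest calculations.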
# Lung [3] = assay: Drug uptake in BALB/c mouse lungs xenografted with mouse Colon 26 cells at 100 uCi administered parenterally after 48 hrs by PET analysis; assay type: ADME, tissue-based; settings: in vivo, other; summary of the method: as §1
# Spleen [4] = assay: Drug uptake in BALB/c mouse spleen xenografted with mouse Colon 26 cells at 100 uCi administered parenterally after 24 hrs by PET analysis; assay type: ADME, tissue-based; settings: in vivo, other; summary of the method: as §1
# [5] = Drug uptake in BALB/c mouse gut xenografted with mouse Colon 26 cells at 100 uCi administered parenterally after 24 hrs by PET analysis; assay type: ADME, cell-based; settings: in vivo, other
# Lung [6] = assay: Drug uptake in BALB/c mouse lungs xenografted with mouse Colon 26 cells at 100 uCi administered parenterally after 24 hrs by PET analysis; assay type: ADME, tissue-based; settings: in vivo, other; summary of the method: as §1
# Heart [7] = assay: Drug uptake in BALB/c mouse heart xenografted with mouse Colon 26 cells at 100 uCi administered parenterally after 72 hrs by PET analysis; assay type: ADME, tissue-based; settings: in vivo, other; summary of the method: as §1
# Mus musculus [8] = assay: Drug uptake in mouse Colon 26 cells xenografted iv dosed BALB/c mouse after 24 hrs by PET imaging; assay type: ADME, organism-based; settings: in vivo; summary of the method: as §2
# Blood [9] = assay: Drug uptake in BALB/c mouse blood xenografted with mouse Colon 26 cells at 100 uCi administered parenterally after 24 hrs by PET analysis; assay type: ADME, tissue-based; settings: in vivo, other; summary of the method: as §1
# Kidney [10] = assay: Drug uptake in BALB/c mouse kidney xenografted with mouse Colon 26 cells at 100 uCi administered parenterally after 72 hrs by PET analysis; assay type: ADME, tissue-based; settings: in vivo, other; summary of the method: as §1
# Spleen [11] = assay: Drug uptake in BALB/c mouse spleen xenografted with mouse Colon 26 cells at 100 uCi administered parenterally after 48 hrs by PET analysis; assay type: ADME, tissue-based; settings: in vivo; summary of the method: as §1
# Liver [12] = assay: Drug uptake in BALB/c mouse liver xenografted with mouse Colon 26 cells at 100 uCi administered parenterally after 72 hrs by PET analysis; assay type: ADME, tissue-based; settings: in vivo, other; summary of the method: as §1
# Muscle tissue [13] = assay: Drug uptake in BALB/c mouse muscle xenografted with mouse Colon 26 cells at 100 uCi administered parenterally after 72 hrs by PET analysis; assay type: ADME, tissue-based; settings: in vivo, other; summary of the method: as §1
# Liver [14] = assay: Drug uptake in BALB/c mouse liver xenografted with mouse Colon 26 cells at 100 uCi administered parenterally after 24 hrs by PET analysis; assay type: ADME, tissue-based; settings: in vivo, other; summary of the method: as §1
# Heart [15] = assay: Drug uptake in BALB/c mouse heart xenografted with mouse Colon 26 cells at 100 uCi administered parenterally after 24 hrs by PET analysis; assay type: ADME, tissue-based; settings: in vivo, other; summary of the method: as §1
# Blood [16] = assay: Drug uptake in BALB/c mouse blood xenografted with mouse Colon 26 cells at 100 uCi administered parenterally after 48 hrs by PET analysis; assay type: ADME, tissue-based; settings: in vivo, other; summary of the method: as §1
# Heart [17] = assay: Drug uptake in BALB/c mouse heart xenografted with mouse Colon 26 cells at 100 uCi administered parenterally after 48 hrs by PET analysis; assay type: ADME, tissue-based; settings: in vivo, other; summary of the method: as §1
# Muscle tissue [18] = assay: Drug uptake in BALB/c mouse muscle xenografted with mouse Colon 26 cells at 100 uCi administered parenterally after 24 hrs by PET analysis; assay type: ADME, tissue-based; settings: in vivo, other; summary of the method: as §1
# [19] = Drug uptake in mouse Colon 26 cells implanted BALB/c mouse tumor at 100 uCi administered parenterally after 24 hrs by gamma counting; assay type: ADME, Neoplasm; settings: in vivo, other; summary of the method: as §1
# Stomach [20] = assay: Drug uptake in BALB/c mouse stomach xenografted with mouse Colon 26 cells at 100 uCi administered parenterally after 24 hrs by PET analysis; assay type: ADME, tissue-based; settings: in vivo, other; summary of the method: as §1
# Muscle tissue [21] = assay: Drug uptake in BALB/c mouse muscle xenografted with mouse Colon 26 cells at 100 uCi administered parenterally after 48 hrs by PET analysis; assay type: ADME, tissue-based; settings: in vivo, other; summary of the method: as §1
# Spleen [22] = assay: Drug uptake in BALB/c mouse spleen xenografted with mouse Colon 26 cells at 100 uCi administered parenterally after 72 hrs by PET analysis; assay type: ADME, tissue-based; settings: in vivo, other; summary of the method: as §1
# [23] = Drug uptake in mouse Colon 26 cells implanted subcutaneously in BALB/c mouse tumor at 100 uCi administered parenterally after 72 hrs by gamma counting; assay type: ADME, Neoplasm; settings: in vivo, sc; summary of the method: as §1
# Liver [24] = assay: Drug uptake in BALB/c mouse liver xenografted with mouse Colon 26 cells at 100 uCi administered parenterally after 48 hrs […]; assay type: ADME, tissue-based; settings: in vivo; summary of the method: as §1
# Mus musculus [25] = assay: Drug uptake in mouse Colon 26 cells xenografted iv dosed BALB/c mouse after 72 hrs by PET imaging; assay type: ADME, organism-based; settings: in vivo; summary of the method: as §2
# Kidney [26] = assay: Drug uptake in BALB/c mouse kidney xenografted with mouse Colon 26 cells at 100 uCi administered parenterally after 48 hrs by PET analysis; assay type: ADME, tissue-based; settings: in vivo, other; summary of the method: as §1
# [27] = Drug uptake in BALB/c mouse gut xenografted with mouse Colon 26 cells at 100 uCi administered parenterally after 48 hrs by PET analysis; assay type: ADME, cell-based; settings: in vivo, other; summary of the method: as §1
# Lung [28] = assay: Drug uptake in BALB/c mouse lungs xenografted with mouse Colon 26 cells at 100 uCi administered parenterally after 72 hrs by PET analysis; assay type: ADME, tissue-based; settings: in vivo, other; summary of the method: as §1
# Kidney [29] = assay: Drug uptake in BALB/c mouse kidney xenografted with mouse Colon 26 cells at 100 uCi administered parenterally after 24 hrs by PET analysis; assay type: ADME, tissue-based; settings: in vivo, other; summary of the method: as §1
# Blood [30] = assay: Drug uptake in BALB/c mouse blood xenografted with mouse Colon 26 cells at 100 uCi administered parenterally after 72 hrs by PET analysis; assay type: ADME, tissue-based; settings: in vivo, other; summary of the method: as §1
# Stomach [31] = assay: Drug uptake in BALB/c mouse stomach xenografted with mouse Colon 26 cells at 100 uCi administered parenterally after 72 hrs by PET analysis; assay type: ADME, tissue-based; settings: in vivo; summary of the method: as §1
# Stomach [32] = assay: Drug uptake in BALB/c mouse stomach xenografted with mouse Colon 26 cells at 100 uCi administered parenterally after 48 hrs by PET analysis; assay type: ADME, tissue-based; settings: in vivo, other; summary of the method: as §1
# [33] = Drug uptake in mouse Colon 26 cells implanted subcutaneously in BALB/c mouse tumor at 100 uCi administered parenterally after 48 hrs by gamma counting; assay type: ADME, Neoplasm; settings: in vivo, sc; summary of the method: as §1
# Intestine = assay: Drug uptake in parenterally dosed BALB/c mouse intestine xenografted with mouse Colon 26 cells after 72 hrs by PET analysis; assay type: ADME, organism-based; settings: in vivo, other
# Summary of the method: (§3)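 Tumor-bearing BALB/c mice (Colon26, subcutaneous) received ¹²⁴I-labeled photosensitizer via the tail vein at 15–50 μCi. Three mice per time point were sacrificed at 24, 48 and 72 h. Organs were removed, weighed and counted in a γ-well counter. Uptake was expressed as %ID/g tissue.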
# Liver [34] = assay: Drug uptake in parenterally dosed BALB/c mouse liver xenografted with mouse Colon 26 cells after 72 hrs by PET analysis; assay type: ADME, organism-based; settings: in vivo; summary of the method: as §3
# Spleen [35] = assay: Drug uptake in parenterally dosed BALB/c mouse spleen xenografted with mouse Colon 26 cells after 72 hrs by PET analysis; assay type: ADME, organism-based; settings: in vivo; summary of the method: as §3
Drug uptake [1],Drug uptake (Mus musculus [2]),Drug uptake (Lung [3]),Drug uptake (Spleen [4]),Drug uptake [5],Drug uptake (Lung [6]),Drug uptake (Heart [7]),Drug uptake (Mus musculus [8]),Drug uptake (Blood [9]),Drug uptake (Kidney [10]),Drug uptake (Spleen [11]),Drug uptake (Liver [12]),Drug uptake (Muscle tissue [13]),Drug uptake (Liver [14]),Drug uptake (Heart [15]),Drug uptake (Blood [16]),Drug uptake (Heart [17]),Drug uptake (Muscle tissue [18]),Drug uptake [19],Drug uptake (Mus musculus [25]),Structure (SMILES),also measured
Active,Active,Active,Active,Active,Active,Active,Active,Active,Active,Active,Active,Active,Active,Active,Active,Active,Active,Active,Active,CCC1=C(C)c2cc3[nH]c(cc4nc(c5c6[nH]c(cc1n2)c(C)c6C(=O)C5)C(CCC(=O)OC)[C@@H]4C)c(C)c3C(C)OCc1cccc([124I])c1 (stereo partly drawn),Drug uptake (Stomach [20]): Active; Drug uptake (Muscle tissue [21]): Active; Drug uptake (Spleen [22]): Active; Drug uptake [23]: Active; Drug uptake (Liver [24]): Active; Drug uptake (Kidney [26]): Active; Drug uptake [27]: Active; Drug uptake (Lung [28]): Active; Drug uptake (Kidney [29]): Active; Drug uptake (Blood [30]): Active; Drug uptake (Stomach [31]): Active; Drug uptake (Stomach [32]): Active; Drug uptake [33]: Active
,Active,,,,,,Active,,,,,,,,,,,,Active,CC[C@H]1c2cc3[nH]c4c(c5nc(cc6[nH]c(cc(n2)[C@@H]1C)c(C(C)OCc1cccc([124I])c1)c6C)C(C)=C5CCC(=O)O)CC(=O)c4c3C (stereo partly drawn),Drug uptake (Intestine): Active; Drug uptake (Liver [34]): Active; Drug uptake (Spleen [35]): Active
Active,Active,Active,Active,Active,Active,Active,Active,Active,Active,Active,Active,Active,Active,Active,Active,Active,Active,Active,Active,CCC1=C(C)c2cc3[nH]c(cc4nc(c5c6[nH]c(cc1n2)c(C)c6C(=O)C5)C(CCC(=O)O)[C@@H]4C)c(C)c3C(C)OCc1cccc([124I])c1 (stereo partly drawn),Drug uptake (Intestine): Active; Drug uptake (Stomach [20]): Active; Drug uptake (Muscle tissue [21]): Active; Drug uptake (Spleen [22]): Active; Drug uptake [23]: Active; Drug uptake (Liver [24]): Active; Drug uptake (Liver [34]): Active; Drug uptake (Spleen [35]): Active; Drug uptake (Kidney [26]): Active; Drug uptake [27]: Active; Drug uptake (Lung [28]): Active; Drug uptake (Kidney [29]): Active; Drug uptake (Blood [30]): Active; Drug uptake (Stomach [31]): Active; Drug uptake (Stomach [32]): Active; Drug uptake [33]: Active
,Active,,,,,,Active,,,,,,,,,,,,Active,CC[C@H]1c2cc3[nH]c4c(c5nc(cc6[nH]c(cc(n2)[C@@H]1C)c(C(C)OCc1cccc([124I])c1)c6C)C(C)=C5CCC(=O)OC)CC(=O)c4c3C (stereo partly drawn),
